Results reported in ChEMBL document CHEMBL3616414, “Macrocyclic Envelope Glycoprotein Antagonists that Irreversibly Inactivate HIV-1 before Host Cell Encounter” (J Med Chem, 2015).

Columns and labels:
[1] = Inhibition of HIV1 gp120 binding to CD4 by SPR competition binding assay; set-up: species or system Human immunodeficiency virus 1
[2] = Inhibition of HIV1 gp120 binding to 17b antibody by SPR competition binding assay; set-up: species or system Human immunodeficiency virus 1
[3] = Stability assessed as trypsin (unknown origin)-mediated compound degradation incubated for 5 hrs at 37 degC by HPLC and ESI-MS method; assay type: ADME; details: human
Procedure, shortened: (§1)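 Each peptide was incubated on its own with a single protease (trypsin or chymotrypsin) at 37 °C. Digestion was tracked by HPLC and ESI-MS for remaining intact peptide. For chymotrypsin, samples were taken after 30 min, and the cyclic peptide was also checked after 20 h and 40 h.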

[4] = Stability assessed as chymotrypsin (unknown origin)-mediated compound degradation incubated for 5 hrs at 37 degC by HPLC and ESI-MS method; assay type: ADME; details: human
Procedure, shortened: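 Each peptide incubated on its own with chymotrypsin at 37 °C. Digestion followed over time by HPLC, with ESI-MS used to check the intact peptide and its fragments. Extended sampling at 20 h and 40 h was also done.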

[5] = Stability assessed as chymotrypsin (unknown origin)-mediated compound degradation incubated for 30 mins at 37 degC by HPLC and ESI-MS method; assay type: ADME; details: human, 0.5 h; procedure, shortened: as §1
[6] = Stability assessed as chymotrypsin (unknown origin)-mediated compound degradation incubated for 20 hrs at 37 degC by HPLC and ESI-MS method; assay type: ADME; details: human; procedure, shortened: as §1
[7] = Stability assessed as chymotrypsin (unknown origin)-mediated compound degradation incubated for 40 hrs at 37 degC by HPLC and ESI-MS method; assay type: ADME; details: human; procedure, shortened: as §1

SMILES	IC50 [1]	IC50 [2]	other results
CC[C@@H](C)[C@@H](N)C(=O)N[C@H]1CCC(=O)NCCCC[C@H](C(N)=O)NC(=O)[C@@H](Cc2c[nH]c3ccccc23)NC(=O)[C@H]2C[C@@H](n3cc(CCc4ccccc4)nn3)CN2C(=O)[C@@H]([C@H](C)CC)NC(=O)[C@@H](CC(N)=O)NC1=O	138 nM	269 nM	
CC[C@@H](C)[C@H]1NC(=O)[C@@H](CC(N)=O)NC(=O)[C@@H](N)CC(=O)NCCC[C@H](C(N)=O)NC(=O)[C@@H](Cc2c[nH]c3ccccc23)NC(=O)[C@H]2C[C@@H](n3cc(CCc4ccccc4)nn3)CN2C1=O	5700 nM	3900 nM	
CC[C@@H](C)[C@H]1NC(=O)[C@@H](CC(N)=O)NC(=O)[C@@H](N)CCC(=O)NCCCC[C@H](C(N)=O)NC(=O)[C@@H](Cc2c[nH]c3ccccc23)NC(=O)[C@H]2C[C@@H](n3cc(CCc4ccccc4)nn3)CN2C1=O	> 40000 nM	> 40000 nM	
CC[C@@H](C)[C@H]1NC(=O)[C@@H](CC(N)=O)NC(=O)[C@@H](N)CCC(=O)NCC[C@H](C(N)=O)NC(=O)[C@@H](Cc2c[nH]c3ccccc23)NC(=O)[C@H]2C[C@@H](n3cc(CCc4ccccc4)nn3)CN2C1=O	> 20000 nM	> 20000 nM	
CC[C@@H](C)[C@H]1NC(=O)[C@@H](CC(N)=O)NC(=O)[C@@H](N)CC(=O)NCCCC[C@H](C(N)=O)NC(=O)[C@@H](Cc2c[nH]c3ccccc23)NC(=O)[C@H]2C[C@@H](n3cc(CCc4ccccc4)nn3)CN2C1=O	85 nM	96 nM	Stability ([3]; 5 h): Stable; Stability [4]: Stable; Stability [5]: Stable; Stability [6]: Stable; Stability [7]: Stable
CC[C@@H](C)[C@@H](NC(=O)[C@@H](CC(N)=O)NC(=O)[C@@H](N)CC(=O)O)C(=O)N1C[C@H](n2cc(CCc3ccccc3)nn2)C[C@@H]1C(=O)N[C@H](Cc1c[nH]c2ccccc12)C(=O)N[C@H](CCCCN)C(N)=O			metabolised at 5 h ([3]; trypsin, read-out: Drug degradation): 60%; Drug degradation [4]: 60%; Drug degradation [5]: 100%
CC[C@@H](C)[C@H]1NC(=O)[C@@H](CC(N)=O)NC(=O)[C@@H](N)CC(=O)NCC[C@H](C(N)=O)NC(=O)[C@@H](Cc2c[nH]c3ccccc23)NC(=O)[C@H]2C[C@@H](n3cc(CCc4ccccc4)nn3)CN2C1=O	500 nM	400 nM	
